Measurements as given in ChEMBL document CHEMBL3286129, “Optimization of peptidomimetic boronates bearing a P3 bicyclic scaffold as proteasome inhibitors” (Eur J Med Chem, 2014).
Active and inactive are the calls of the source. The calls are words filed in the database; no cut-off is given here.

What was measured:
[1] = target: T1, Proteasome Macropain subunit MB1 (Homo sapiens) (UniProt P28074); assay: Inhibition of chymotrypsin-like activity of 20S proteasome in human erythrocytes using Suc-Leu-Leu-Val-Tyr-AMC as substrate at 20 uM by fluorescence assay relative to control
T1 sequence (whole entry): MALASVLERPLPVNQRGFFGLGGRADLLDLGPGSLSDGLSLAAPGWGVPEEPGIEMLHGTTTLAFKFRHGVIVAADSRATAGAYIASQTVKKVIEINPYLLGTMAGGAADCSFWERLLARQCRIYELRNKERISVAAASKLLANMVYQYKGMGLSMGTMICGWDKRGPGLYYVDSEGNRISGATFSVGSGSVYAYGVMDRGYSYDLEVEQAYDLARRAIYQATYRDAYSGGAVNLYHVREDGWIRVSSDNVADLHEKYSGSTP
How it was run: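 Single inhibitor concentration, equivalent DMSO as negative control. AMC fluorescence read at ex 380/em 460 nm; percent inhibition of ChT-L activity.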

[2] = Cytotoxicity against human ovarian cancer cells assessed as cell growth at 10 uM relative to control; type: functional; conditions: Cancer cell lines, read-out: Activity
How it was run: (§1)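 Single-concentration screen against a panel of human cancer cell lines. Each value is the mean percent growth across the cell lines of that tumour subpanel.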

[3] = Cytotoxicity against human renal cancer cells assessed as cell growth at 10 uM relative to control; type: functional; conditions: Cancer cell lines, read-out: Activity; how it was run: as §1
[4] = Cytotoxicity against human NSCLC cells assessed as cell growth at 10 uM relative to control; type: functional; conditions: read-out: Activity; how it was run: as §1
[5] = Cytotoxicity against human colon cancer cells assessed as cell growth at 10 uM relative to control; type: functional; conditions: Cancer cell lines, read-out: Activity; how it was run: as §1
[6] = target: T2, Proteasome Macropain subunit MB1 (Homo sapiens, UniProt P28074); assay: Inhibition of chymotrypsin-like activity of 20S proteasome in human erythrocytes using Suc-Leu-Leu-Val-Tyr-AMC as substrate by fluorescence assay
T2 sequence (P28074 whole entry): T1 sequence (whole entry)

Chymotrypsinogen A = Chymotrypsinogen A (Bos taurus, UniProt P00766); assay: Inhibition of bovine pancreatic alpha-chymotrypsin using Suc-Leu-Leu-Val-Tyr-AMC as substrate by fluorescence assay
How it was run: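 Enzyme incubated at 20 °C in 50 mM Tris pH 8.0, 100 mM NaCl, 5 mM EDTA, 7.5% DMSO with varied inhibitor concentrations. Substrate hydrolysis followed for 10 min. Ki from progress curves; mean of three determinations.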

[7] = Cytotoxicity against human CNSC cells assessed as cell growth at 10 uM relative to control; type: functional; conditions: read-out: Activity; how it was run: as §1
[8] = Cytotoxicity against human melanoma cells assessed as cell growth at 10 uM relative to control; type: functional; conditions: read-out: Activity; how it was run: as §1
[9] = Cytotoxicity against human leukemia cells assessed as cell growth at 10 uM relative to control; type: functional; conditions: read-out: Activity; how it was run: as §1
[10] = target: Proteasome Macropain subunit (Homo sapiens) (UniProt P49721); assay: Inhibition of trypsin-like activity of 20S proteasome in human erythrocytes using Boc-Leu-Arg-Arg-AMC as substrate by fluorescence assay; type: cell-based
How it was run: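 Human 20S proteasome 0.0025 mg/mL at 30 °C in 50 mM Tris pH 7.4, 50 mM NaCl, 0.5 mM EDTA, 0.03% SDS, 7.5% DMSO. Varied inhibitor concentrations; AMC release monitored continuously for 10 min, ex 380/em 460 nm. Ki derived from progress-curve IC50 fit.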

[11] = Cytotoxicity against human prostate cancer cells assessed as cell growth at 10 uM relative to control; type: functional; conditions: Cancer cell lines, read-out: Activity; how it was run: as §1
[12] = Cytotoxicity against human breast cancer cells assessed as cell growth at 10 uM relative to control; type: functional; conditions: Cancer cell lines, read-out: Activity; how it was run: as §1
[13] = target: Proteasome component C5 (Homo sapiens) (UniProt P20618); assay: Inhibition of PGPH-like activity of 20S proteasome in human erythrocytes using Z-Leu-Leu-Glu-AMC as substrate at 20 uM by fluorescence assay relative to control
How it was run: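 Single-concentration screen of PGPH activity. Human 20S proteasome (0.004 mg/mL) at 30 °C in 50 mM Tris pH 7.5 with 25 mM KCl, 10 mM NaCl, 1 mM MgCl2, 0.03% SDS, 5% DMSO; equivalent DMSO as control. AMC fluorescence at ex 380/em 460 nm.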

Proteasome component C5 = target: T3, Proteasome component C5 (Homo sapiens, UniProt P20618); assay: Inhibition of PGPH-like activity of 20S proteasome in human erythrocytes using Z-Leu-Leu-Glu-AMC as substrate by fluorescence assay
T3 sequence (P20618 whole entry): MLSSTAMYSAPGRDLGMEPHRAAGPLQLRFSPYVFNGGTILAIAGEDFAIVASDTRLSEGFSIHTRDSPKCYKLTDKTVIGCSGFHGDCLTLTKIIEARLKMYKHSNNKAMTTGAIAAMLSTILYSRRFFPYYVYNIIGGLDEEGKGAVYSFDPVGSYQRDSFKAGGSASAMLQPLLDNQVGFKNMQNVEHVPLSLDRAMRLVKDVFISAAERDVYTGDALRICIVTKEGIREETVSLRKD
How it was run: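 Human 20S proteasome 0.004 mg/mL, 30 °C, 50 mM Tris pH 7.5 with 25 mM KCl, 10 mM NaCl, 1 mM MgCl2, 0.03% SDS, 5% DMSO. Ki from 4-parameter IC50 fit of progress curves, corrected to zero substrate via Km. Mean of three.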

Chain of Proteasome Macropain subunit (Homo sapiens) (P49721 whole entry): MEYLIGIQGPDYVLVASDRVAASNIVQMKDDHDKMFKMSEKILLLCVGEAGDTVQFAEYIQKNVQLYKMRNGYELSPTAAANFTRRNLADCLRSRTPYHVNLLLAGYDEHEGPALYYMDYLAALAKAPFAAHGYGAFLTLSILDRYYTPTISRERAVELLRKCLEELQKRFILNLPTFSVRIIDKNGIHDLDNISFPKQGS

Compound	inhibition [1] [%]	growth at 10 µM [2] [%]	growth at 10 µM [3] [%]	growth at 10 µM [4] [%]	growth at 10 µM [5] [%]	Ki ([6]; read-out: Ki) [nM]	Ki (Chymotrypsinogen A; read-out: Ki) [nM]	growth at 10 µM [7] [%]	growth at 10 µM [8] [%]	growth at 10 µM [9] [%]	inhibition [10]	growth at 10 µM [11] [%]	growth at 10 µM [12] [%]	Ki (Chymotrypsinogen A)	inhibition [13] [%]	Ki [6]	Ki (Proteasome component C5)
CC(C)C[C@H](NC(=O)Cn1ccc2ccccc2c1=O)B(O)O	> 40	86.7	39.8	75.6	57.9	490	9110	71	43.5	23.1	inactive	80.2	51.3	–	–	–	–
CC(C)C[C@H](NC(=O)Cn1ccc2ncccc2c1=O)B(O)O	–	–	–	–	–	–	–	–	–	–	inactive	–	–	Not Active	–	–	–
CC(C)C[C@H](NC(=O)Cn1cc(Br)c2ncccc2c1=O)B(O)O	–	–	–	–	–	–	–	–	–	–	inactive	–	–	Not Active	–	–	–
COc1cc2ccn(CCC(=O)N[C@@H](CC(C)C)B(O)O)c(=O)c2cc1OC	> 40	92.6	89	90.3	90.8	85	–	78.3	63.7	59	inactive	98.8	56.9	Not Active	–	–	–
CC(C)CCNC(=O)CCn1cc(Br)c2ncccc2c1=O	–	–	–	–	–	80	–	–	–	–	inactive	–	–	Not Active	44	–	–
CC(C)CCNC(=O)CCn1ccc2ccc(Br)cc2c1=O	–	104	86.1	97.7	104	–	–	97.2	94	83.4	inactive	103	94.5	–	–	–	–
COc1cc2ccn(CC(=O)N[C@@H](CC(C)C)B(O)O)c(=O)c2cc1OC	> 40	103	98.5	102	104	–	–	99.6	104	98.8	inactive	100	99	Not Active	–	Not Active	Not Active
